From ChEMBL document CHEMBL3826882, “Discovery of 1-((2R,4aR,6R,7R,7aR)-2-Isopropoxy-2-oxidodihydro-4H,6H-spiro[furo[3,2-d][1,3,2]dioxaphosphinine-7,2'-oxetan]-6-yl)pyrimidine-2,4(1H,3H)-dione (JNJ-54257099), a 3'-5'-Cyclic Phosphate Ester Prodrug of 2'-Deoxy-2'-Spirooxetane Uridine Triphosphate Useful for HCV Inhibition” (J Med Chem, 2016)
pEC50: −log10 of the molar value. Values belong to the molecule of their own block, whether it stands above or below them.

Legend:
[1] = tested on: Hepatocyte; assay: Prodrug conversion in human primary hepatocytes assessed as 2'-deoxy-2'-spirooxetane uridine triphosphate level per million cells at 62.5 uM after 24 hrs using radiolabelled compound by LC-MS/MS analysis; format: ADME, cell-based
Outline: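 Study A: fresh primary hepatocyte cultures from mouse, rat, dog and human incubated with tritiated prodrug at 2 or 62.5 µM for 4 or 24 h. Triphosphate in cell lysates reported as pmol/million hepatocytes. Duplicate or single measurements.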

[2] = tested on: Hepatocyte; assay: Stability in mouse primary hepatocyte supernatant assessed as parent compound level at 2 uM after 4 to 24 hrs using radiolabeled compound by HPLC analysis; format: ADME, cell-based; conditions: hepatocytes
[3] = tested on: Hepatocyte; assay: Stability in rat primary hepatocytes assessed as parent compound level at 2 to 62.5 uM after 24 hrs using radiolabeled compound by LC-MS/MS analysis; format: ADME, cell-based
Outline: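 Study A: rat primary cultured hepatocytes incubated with 5'-[3H]-labelled prodrug at 2 and 62.5 µM for 4 and 24h; cell lysates profiled by LC with radioactivity detection. Cyclic monophosphate co-eluted with parent and was assessed separately by LC/MS/MS. Duplicate or single measurements.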

[4] = tested on: Hepatocyte; assay: Drug metabolism in rat primary hepatocytes assessed as 1-[(4aR,6R,7R,7aR)-2-hydroxy-2-oxidodihydro-4H-spiro[furo[3,2-d][1,3,2]dioxaphosphinine-7,2'-oxetan]-6-yl]pyrimidine-2,4(1H,3H)-dione formation at 2 to 62.5 uM after 24 hrs using radiolabelled compound by LC-MS/MS analysis; format: ADME, cell-based
Outline: (§1)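 Fresh primary hepatocyte cultures incubated with tritiated prodrug (5'-[3H]) at 2 and 62.5 µM for 4 and 24 h. Supernatants taken after protein precipitation and profiled by HPLC with radioactivity detection. Cell lysates profiled for metabolites by radio-LC. Cyclic monophosphate also measured by LC/MS/MS.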

[5] = tested on: Hepatocyte; assay: Drug metabolism in rat primary hepatocyte supernatant assessed as 1-[(4aR,6R,7R,7aR)-2-hydroxy-2-oxidodihydro-4H-spiro[furo[3,2-d][1,3,2]dioxaphosphinine-7,2'-oxetan]-6-yl]pyrimidine-2,4(1H,3H)-dione formation at 2 to 62.5 uM after 4 to 24 hrs using radiolabelled compound by HPLC analysis; format: ADME, cell-based; conditions: hepatocytes; outline: as §1
[6] = tested on: Liver; assay: Tlast in dog liver at 50 mg/kg, po; format: ADME, organism-based, Canis lupus familiaris; conditions: in vivo
Outline: (§2)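 Single oral dose of 50 mg/kg formulated in 20% HP-β-cyclodextrin. Prodrug and its triphosphate were measured in plasma and liver (ng/mL or ng/g) over time, and Cmax, tmax, AUC, tlast and t1/2 were derived. For some analytes, data from two independent studies are reported.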

[7] = tested on: Liver; assay: Tmax in rat liver assessed as 2'-deoxy-2'-spirooxetane uridine triphosphate at 50 mg/kg, po; format: ADME, organism-based; conditions: in vivo; outline: as §2
[8] = Cytotoxicity against human HuH7-CMV-Luc cells assessed as reduction in cell proliferation after 3 days by 5-bromo-2'-deoxyuridine incorporation assay; format: cell-based, Huh-7
Outline: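 Huh7 cells at 1,500 cells/well, five serial compound dilutions in triplicate, 3 days of incubation. Proliferation was quantified as BrdU incorporation into DNA by ELISA.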

[9] = tested on: Hepatocyte; assay: Prodrug conversion in human primary hepatocytes assessed as 2'-deoxy-2'-spirooxetane uridine triphosphate formation measured at 48 to 96 hrs by LC-MS/MS analysis; format: ADME, cell-based
Outline: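 Hepatocyte primary cultures followed over time for triphosphate formation in cell lysates: rat and mouse up to 24 h, human up to 96 h.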

[10] = tested on: Liver; assay: AUC (0 to infinity) in rat liver assessed as 2'-deoxy-2'-spirooxetane uridine triphosphate at 50 mg/kg, po; format: ADME, organism-based; design: dose 50 mg/kg, time infinity, route oral; conditions: in vivo
Outline: (§3)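 Oral dose 50 mg/kg, formulated in 20% HP-β-cyclodextrin. Prodrug and triphosphate were measured in plasma and liver (ng/mL or ng/g). Parameters derived were Cmax, tmax, AUC0-last, AUC0-inf and t1/2. Some prodrug data come from two independent studies.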

[11] = tested on: Hepatocyte; assay: Prodrug conversion in mouse cryopreserved hepatocytes assessed as 2'-deoxy-2'-spirooxetane uridine triphosphate level per million cells at 10 uM after 24 hrs by LC-MS/MS analysis; format: ADME, cell-based
Outline: (§4)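 Plated cryopreserved hepatocytes (study B) incubated with 10 µM unlabeled prodrug for 2, 8 or 24 h. Triphosphate measured in cell lysates and expressed as pmol/million hepatocytes. Quantification limit 2 ng/10^6 cells.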

[12] = target: Cytochrome P450 3A4 (Homo sapiens, UniProt P08684); assay: Drug metabolism in baculovirus infected insect cell microsomes expressing human CYP3A4 assessed as CYP3A4-mediated intrinsic clearance per pmol CYP3A4 at 22.7 uM; format: ADME; conditions: recombinant enzyme
Cytochrome P450 3A4, sequence (P08684 whole entry): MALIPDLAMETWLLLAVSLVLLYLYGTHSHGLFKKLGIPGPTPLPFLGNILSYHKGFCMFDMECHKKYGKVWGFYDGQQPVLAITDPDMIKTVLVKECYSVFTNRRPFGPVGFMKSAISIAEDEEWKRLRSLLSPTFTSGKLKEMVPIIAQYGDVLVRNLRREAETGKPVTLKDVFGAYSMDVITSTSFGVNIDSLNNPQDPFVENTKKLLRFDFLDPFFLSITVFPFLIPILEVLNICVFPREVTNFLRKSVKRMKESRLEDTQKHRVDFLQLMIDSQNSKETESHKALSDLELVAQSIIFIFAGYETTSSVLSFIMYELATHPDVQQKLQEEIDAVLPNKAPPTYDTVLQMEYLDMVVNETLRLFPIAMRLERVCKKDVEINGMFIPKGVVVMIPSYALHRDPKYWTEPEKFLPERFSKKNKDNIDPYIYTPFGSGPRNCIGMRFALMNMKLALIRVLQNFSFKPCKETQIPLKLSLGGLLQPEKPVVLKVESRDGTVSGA
Outline: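 Incubation at 22.7 µM with human CYP3A4 supersomes. Intrinsic clearance (µL/min.pmol P450) and half-life (min) were determined.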

[13] = tested on: Liver; assay: AUC (0 to last) in mouse liver assessed as 2'-deoxy-2'-spirooxetane uridine triphosphate at 50 mg/kg, po; format: ADME, organism-based; conditions: in vivo; outline: as §3
[14] = tested on: Hepatitis C virus; assay: Antiviral activity against HCV genotype 1b infected in human HuH7 cells assessed as inhibition of viral replication after 3 days by luciferase reporter gene assay; format: functional, organism-based, Hepacivirus hominis; conditions: Huh-7, 72 h
Outline: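 HCV 1b subgenomic luciferase replicon (Huh7-luc, clone ET, adaptive mutations E1202G, T1280I, K1846T). 2,500 cells were incubated with compound over a 9-point, 1/4 dilution series for 3 days. Replication was read as luciferase activity.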

[15] = tested on: Liver; assay: Tmax in dog liver assessed as 2'-deoxy-2'-spirooxetane uridine triphosphate at 50 mg/kg, po; format: ADME, organism-based, Canis lupus familiaris; conditions: in vivo; outline: as §2
[16] = tested on: Hepatocyte; assay: Prodrug conversion in rat cryopreserved hepatocytes assessed as 2'-deoxy-2'-spirooxetane uridine triphosphate level per million cells at 10 uM after 2 hrs by LC-MS/MS analysis; format: ADME, cell-based; outline: as §4
[17] = tested on: Hepatocyte; assay: Prodrug conversion in mouse cryopreserved hepatocytes assessed as 2'-deoxy-2'-spirooxetane uridine triphosphate level per million cells at 10 uM after 8 hrs by LC-MS/MS analysis; format: ADME, cell-based; outline: as §4
[18] = tested on: Plasma; assay: Tlast in dog plasma at 50 mg/kg, po; format: ADME, organism-based, Canis lupus familiaris; conditions: in vivo; outline: as §2
[19] = tested on: Hepatocyte; assay: Prodrug conversion in human hepatocytes assessed as 2'-deoxy-2'-spirooxetane uridine triphosphate formation in presence of CYP3A4 inhibitor ritonavir by LC-MS/MS analysis; format: ADME, cell-based
[20] = tested on: Liver; assay: AUC (0 to infinity) in mouse liver assessed as 2'-deoxy-2'-spirooxetane uridine triphosphate at 50 mg/kg, po; format: ADME, organism-based; design: dose 50 mg/kg, time infinity, route oral; conditions: in vivo; outline: as §3
[21] = tested on: Liver; assay: AUC (0 to last) in dog liver at 50 mg/kg, po; format: ADME, organism-based, Canis lupus familiaris; conditions: in vivo; outline: as §3
[22] = tested on: Hepatitis C virus; assay: Antiviral activity against HCV genotype 3a infected in homozygous cDNA-uPA chimeric SCID mouse bearing humanized hepatocytes assessed as reduction in HCV RNA level in serum administered through oral gavage once daily for 7 days by RT-PCR method; format: functional, organism-based; conditions: Hepacivirus hominis, Hepatocyte
Outline: (§5)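 Male chimeric SCID cDNA-uPA+/+ mice with human hepatocyte liver (≥70% replacement by blood human albumin) and serum HCV RNA >1.0×10^6 copies/mL the week before dosing. Oral gavage for 7 days in 20% HP-β-CD, 50-200 mg/kg QD or BID. Serum sampled pre-dose on days 1, 2, 3, 5 and 7. Real-time PCR; mean change in log10 copies/mL, day 7 vs day 1 pre-dose.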

[23] = tested on: Hepatitis C virus; assay: Antiviral activity against HCV genotype 3a infected in homozygous cDNA-uPA chimeric SCID mouse bearing humanized hepatocytes assessed as change in HCV RNA level in serum at 200 mg/kg, po bid administered through gavage for 7 days by RT-PCR method; format: functional, Hepacivirus hominis, Hepatocyte; outline: as §5
[24] = tested on: Hepatocyte; assay: Prodrug conversion in human hepatocytes assessed as 2'-deoxy-2'-spirooxetane uridine triphosphate formation in presence of pan-CYP inhibitor 1-ABT by LC-MS/MS analysis; format: ADME, cell-based

Drug metabolism [1]: 0.38 pmol
Stability [2]: Stable
Stability [3]: Stable
Drug metabolism [4]: metabolite_detected
Drug metabolism [5]: metabolite_detected
SMILES: [3H]C1O[P@](=O)(OC(C)C)O[C@@H]2[C@@H]1O[C@@H](n1ccc(=O)[nH]c1=O)[C@@]21CCO1 (some centres undefined)

SMILES: CC(C)O[P@@]1(=O)OC[C@H]2O[C@@H](n3ccc(=O)[nH]c3=O)[C@@]3(CCO3)[C@@H]2O1
Tlast [6]: 24 h
Tmax [7]: 4 h
CC50 at 72 h [8]: > 100 µM
Drug metabolism [9]: metabolite_detected
AUC [10]: 758393 ng·h/g
Drug metabolism [11]: 0.519 pmol
CL [12]: 0.058 µL/min
AUClast [13]: 126982 ng·h/g
pEC50 [14]: < 4.00
Tmax [15]: 4 h
Drug metabolism [16]: 0.181 pmol
Drug metabolism [17]: 0.95 pmol
Tlast [18]: 24 h
Drug metabolism [19]: metabolite_notdetected
AUC [20]: 129396 ng·h/g
AUClast [21]: 35596 ng·h/g
Activity [22]: Dose-dependent effect
Activity [23]: -1.58
Drug metabolism [24]: metabolite_notdetected
